Consider 19 compounds from ChEMBL document CHEMBL4387755 (Bioorg Med Chem, 2019).

Molecules are shown by their SMILES.

Format in all cases: functional, cell-based
The target of assay [1] is T1, Melatonin receptor type 1A (Homo sapiens, UniProt P48039). Description: Agonist activity at MT1 receptor (unknown origin) expressed in HEK293 cells at 0.5 mM by Fluo-8 dye-based calcium assay relative to control. Put shortly:
(§1)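 HEK293 cells grown at 37 °C, 5% CO2 in DMEM with 10% FBS and G418 (400 μg/mL). Seeded at 4 × 10⁴/well on Matrigel-coated plates and grown 24 h. Loaded with Fluo-8 calcium dye for 1 h. Compounds were dissolved in DMSO and diluted in HBSS, then added automatically. Fluorescence was read at room temperature (ex 485 nm, em 525 nm, cut-off 515 nm). Agonistic rate was measured at 0.5 mM.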

Assay [2] has as its target T2, Melatonin receptor type 1B (Homo sapiens) (UniProt P49286).
T2 sequence (whole entry): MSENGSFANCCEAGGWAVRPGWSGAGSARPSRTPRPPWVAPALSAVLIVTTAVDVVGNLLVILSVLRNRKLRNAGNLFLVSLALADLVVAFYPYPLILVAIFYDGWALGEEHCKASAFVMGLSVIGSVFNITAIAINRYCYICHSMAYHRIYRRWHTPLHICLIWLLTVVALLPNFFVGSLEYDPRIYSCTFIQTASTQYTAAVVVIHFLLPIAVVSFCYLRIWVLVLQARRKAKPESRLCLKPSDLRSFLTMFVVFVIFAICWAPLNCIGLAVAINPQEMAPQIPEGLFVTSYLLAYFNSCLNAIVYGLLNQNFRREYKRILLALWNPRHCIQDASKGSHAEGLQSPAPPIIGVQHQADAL
Nature of the assay: Agonist activity at MT2 receptor (unknown origin) expressed in HEK293 cells at 0.5 mM by Fluo-8 dye-based calcium assay relative to control. A digest of the protocol: as §1

Assay [3] deals with T1, Melatonin receptor type 1A. Nature of the assay: Agonist activity at MT1 receptor (unknown origin) expressed in HEK293 cells by Fluo-8 dye-based calcium assay.
Assay [4] deals with T3, Melatonin receptor type 1B (Homo sapiens, UniProt P49286).
T3 sequence (P49286 whole entry): T2 sequence (whole entry)
Nature of the assay: Agonist activity at MT2 receptor (unknown origin) expressed in HEK293 cells by Fluo-8 dye-based calcium assay.

T1 sequence (P48039 whole entry): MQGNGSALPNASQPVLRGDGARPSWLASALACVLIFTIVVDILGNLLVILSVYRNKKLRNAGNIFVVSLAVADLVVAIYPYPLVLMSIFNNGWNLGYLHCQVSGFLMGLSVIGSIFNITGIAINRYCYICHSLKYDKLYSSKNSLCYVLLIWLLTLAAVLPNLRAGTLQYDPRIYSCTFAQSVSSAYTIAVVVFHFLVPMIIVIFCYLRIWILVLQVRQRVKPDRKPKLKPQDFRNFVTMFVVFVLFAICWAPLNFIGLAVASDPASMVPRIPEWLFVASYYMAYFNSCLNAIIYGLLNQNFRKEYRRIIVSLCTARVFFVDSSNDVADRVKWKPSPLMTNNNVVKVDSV

Turning to `CCOCc1ccc(O)c(Cc2ccc(O)c(Cc3ccc(O)cc3)c2)c1`, the values for the Activity in assay [1] and in assay [2] were -5.7% and -10.4%, respectively.
Turning to `CCOCc1ccc(O)c(Cc2ccc(O)cc2)c1`, the Activity in assay [1] is 3.3%; in assay [2], 38.3%.
On to `OC[C@H]1O[C@@H](Oc2ccc(Sc3ccc(O)cc3)cc2)[C@H](O)[C@@H](O)[C@@H]1O`, for which the Activity in assay [1] is -2.3%; in assay [2] it was -2.2%.
Turning to `Oc1ccc(Sc2ccc(O)cc2)cc1`, the Activity in assay [1] came to 44.6%; in assay [2], 94.1%.
On to `CN(c1ccc(O)cc1)c1ccc(O)cc1`, for which the Activity in assay [1] is -9.5%; in assay [2], 44.7%.
As to `CCOCc1cc(Cc2ccc(O)cc2)ccc1O`, the results for the Activity in assay [1] and in assay [2] were 37% and 117%, respectively.
Consider `CCOCc1ccc(O)c(Cc2ccc(O)c(COCC)c2)c1`, for which the Activity was -11.2% in assay [1] and 5.3% in assay [2].
As usually defined, the EC50 is the concentration that produces a half-maximal response. With `Oc1ccc(Cc2ccc(O)cc2)cc1`, the Activity in assay [1] amounted to 80.3%; in assay [2], 103%. The EC50 was determined as 237 µM in assay [3] and 244 µM in assay [4].
For the compound `Oc1ccc(Cc2ccc(O)c(Cc3ccccc3Cc3ccccc3)c2)cc1`, the Activity in assay [1] is -2.3%; in assay [2] it was -6.7%.
As to `CC(=O)OC[C@H]1O[C@@H](Oc2ccc(Sc3ccc(O[C@@H]4O[C@H](COC(C)=O)[C@@H](OC(C)=O)[C@H](OC(C)=O)[C@H]4OC(C)=O)cc3)cc2)[C@H](OC(C)=O)[C@@H](OC(C)=O)[C@@H]1OC(C)=O`, the Activity in assay [1] was -0.4%; in assay [2] it was -3.6%.
For `Oc1ccc(Cc2cc(Sc3ccc(O)cc3)ccc2O)cc1` the same measures were 31.3% and 48.4%.
For the compound `Oc1ccc(COCc2ccc(O)c(Cc3ccc(O)cc3)c2)cc1`, the results for the Activity in assay [1] and in assay [2] were 25.1% and 59.4%, respectively.
For `CCOCc1cc(Cc2ccc(O)cc2)c(O)c(Cc2ccc(O)c(Cc3ccc(O)cc3)c2)c1`, the values for the Activity in assay [1] and in assay [2] were -5.3% and 29.5%, respectively.
The like results for `Oc1ccc(Cc2ccc(O)c(Cc3ccc(O)cc3)c2)cc1` were, in that order, 46.5% and 134%.
For `Oc1ccc(Cc2ccc(O)c(Cc3ccccc3)c2)cc1` the same measures were -8.6% and -6.6%.
`Oc1ccc(Oc2ccc(O)cc2)cc1`: the Activity was 45.9% in assay [1] and 67.1% in assay [2].
With `Oc1ccc(Cc2cc(Oc3ccc(O)cc3)ccc2O)cc1`, the values for the Activity in assay [1] and in assay [2] were 37.1% and 51.2%, respectively.
The like results for `CC(=O)OC[C@H]1O[C@@H](Oc2ccc(Sc3ccc(O)cc3)cc2)[C@H](OC(C)=O)[C@@H](OC(C)=O)[C@@H]1OC(C)=O` were, in that order, 0.3% and 8.5%.
With `Oc1ccc(COc2ccc(Cc3ccc(O)cc3)cc2)cc1`, the Activity in assay [1] was -5.6%; in assay [2], 15.3%.
